The results in this text go back to ChEMBL document CHEMBL1141075, “4-Oxo-4,7-dihydrothieno[2,3-b]pyridines as non-nucleoside inhibitors of human cytomegalovirus and related herpesvirus polymerases” (J Med Chem, 2005).

Assay [1] relates to Vero. As to the kind of experiment: Antiviral activity against herpes simplex virus type 1 KOS (WT) plaque forming unit grown on African green monkey kidney Vero cells upon incubation for 1 hour at 37 degrees C with compound dissolved in DMSO. The settings on record: Chlorocebus sabaeus.
The test system of assay [2] is Vero. In words: Antiviral activity against herpes simplex virus type 1 Patton (WT) plaque forming unit grown on Human foreskin fibroblast cells upon incubation for 1 hour at 37 degrees C with compound dissolved in DMSO. The assay is classed as functional, cell-based. The settings on record: Chlorocebus sabaeus. A digest of the protocol: (§1)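 Plaque reduction: about 50 PFU added per well of a 24-well dish of the appropriate cells, 1 h at 37 °C, then the inoculum was replaced by drug-containing DMEM with 10% FBS and 0.8% carboxymethyl cellulose. DMSO stocks were 200-fold. Plates were held at 37 °C until plaques formed. Plaques were counted microscopically or after crystal violet stain. Percent inhibition was taken against the uninhibited control, with IC50 by linear regression.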

For assay [3], the system named is Vero. In words: Antiviral activity against herpes simplex virus type 2 (V826A) plaque forming unit grown on Human foreskin fibroblast cells upon incubation for 1 hour at 37 degrees C with compound dissolved in DMSO. It is filed as functional, cell-based. The conditions noted are these: Chlorocebus sabaeus. A digest of the protocol: as §1
Assay [4] relates to Vero. In words: Antiviral activity against herpes simplex virus type 1 Patton(BWr) plaque forming unit grown on Human foreskin fibroblast cells upon incubation for 1 hour at 37 degrees C with compound dissolved in DMSO. The assay is classed as functional, cell-based. The conditions noted are these: Chlorocebus sabaeus. A digest of the protocol:
as §1

Assay [5] relates to Vero. As to the kind of experiment: Antiviral activity against herpes simplex virus type 1 KOS (AraAr13) plaque forming unit grown on Human foreskin fibroblast cells upon incubation for 1 hour at 37 degrees C with compound dissolved in DMSO. The assay is classed as functional, cell-based. The settings on record: Chlorocebus sabaeus. The method in brief:
as §1

The test system of assay [6] is Vero. In words: Antiviral activity against herpes simplex virus type 1 KOS (PAAr5) plaque forming unit grown on African green monkey kidney Vero cells upon incubation for 1 hour at 37 degrees C with compound dissolved in DMSO. The settings on record: Chlorocebus sabaeus.
A further assay has as its system HFF. As to the kind of experiment: Antiviral activity against human cytomegalovirus Ad169 (WT) plaque forming unit grown on Human foreskin fibroblast cells upon incubation for 1 hour at 37 degrees C with compound dissolved in DMSO. The assay is classed as functional, cell-based, Human betaherpesvirus 5. The method in brief: as §1
Assay [7] has as its system Vero. In words: Antiviral activity against herpes simplex virus type 1 KOS (PFAr2) plaque forming unit grown on Human foreskin fibroblast cells upon incubation for 1 hour at 37 degrees C with compound dissolved in DMSO. It is filed as functional, cell-based. The settings on record: Chlorocebus sabaeus. The method in brief: as §1

The structures appear in SMILES notation.

Regarding `Cn1cc(C(=O)NCc2ccc(Cl)cc2)c(=O)c2cc(CN3CCOCC3)sc21`, the IC50 (usually the concentration at which inhibition is half-maximal) with Vero [1] is 5.6 µM; with Vero [2], 5.4 µM; in the assay on Vero [3] it was above 50 µM; in the assay with Vero [4], 2500 nM; in the assay with Vero [5] it was 2100 nM; with Vero [6] it was 800 nM. The IC50 in the assay with HFF came to 1500 nM; with Vero [7], 2500 nM.
